Calls of active or inactive are those of the source. The calls are words filed in the database; no cut-off is given here.
Assays:
[1] = system: L6; assay: Cytotoxicity against rat L6 cells after 72 hrs by alamar blue assay; format: cell-based; details: L6, 72 h
[2] = system: Plasmodium falciparum; assay: Antimalarial activity against Plasmodium falciparum NF54 infected in human erythrocytes assessed as [3H]-hypoxanthine incorporation by scintillation counting analysis; format: functional, organism-based
How it was run: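 NF54 parasites grown in human erythrocytes in RPMI 1640 with 0.5% ALBUMAX II, 25 mM Hepes, 25 mM NaHCO3 (pH 7.3), 0.36 mM hypoxanthine and 100 μg/mL neomycin, at 37 °C under 3% O2/4% CO2/93% N2, humidified. IC50 derived in vitro from [3H]hypoxanthine incorporation. Compounds held as 10 mM DMSO stocks at -20 °C.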

[3] = molecular target: T1, HSP90 (Plasmodium falciparum 3D7) (UniProt Q8IL32); assay: Binding affinity to recombinant Plasmodium falciparum Hsp90 expressed in Escherichia coli BL21(DE3) pLysS assessed as thermophoresis shift at 50 uM by microscale thermophoresis assay
T1 sequence (whole entry): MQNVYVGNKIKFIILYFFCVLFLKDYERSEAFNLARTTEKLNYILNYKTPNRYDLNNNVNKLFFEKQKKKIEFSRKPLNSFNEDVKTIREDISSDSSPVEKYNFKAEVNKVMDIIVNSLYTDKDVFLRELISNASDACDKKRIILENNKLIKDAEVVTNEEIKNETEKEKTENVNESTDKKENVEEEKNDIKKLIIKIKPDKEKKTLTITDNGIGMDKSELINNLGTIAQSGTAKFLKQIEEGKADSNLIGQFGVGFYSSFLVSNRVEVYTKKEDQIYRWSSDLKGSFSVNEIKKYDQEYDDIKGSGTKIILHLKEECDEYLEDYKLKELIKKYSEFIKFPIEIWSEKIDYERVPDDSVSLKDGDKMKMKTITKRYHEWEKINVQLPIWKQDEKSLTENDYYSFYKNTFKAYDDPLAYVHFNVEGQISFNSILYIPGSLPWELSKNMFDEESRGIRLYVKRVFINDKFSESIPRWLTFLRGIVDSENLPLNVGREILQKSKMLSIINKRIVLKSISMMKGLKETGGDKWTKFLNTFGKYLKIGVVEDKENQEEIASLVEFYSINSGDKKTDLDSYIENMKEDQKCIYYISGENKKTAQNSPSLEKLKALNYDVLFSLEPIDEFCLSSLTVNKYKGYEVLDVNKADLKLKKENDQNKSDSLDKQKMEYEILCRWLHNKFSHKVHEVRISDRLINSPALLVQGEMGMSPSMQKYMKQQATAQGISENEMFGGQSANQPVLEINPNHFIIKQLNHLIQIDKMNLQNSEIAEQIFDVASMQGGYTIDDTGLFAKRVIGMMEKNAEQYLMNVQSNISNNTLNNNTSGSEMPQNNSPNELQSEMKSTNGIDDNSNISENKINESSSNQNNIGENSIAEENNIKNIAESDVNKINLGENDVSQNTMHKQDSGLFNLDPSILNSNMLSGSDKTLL
How it was run: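 Microscale thermophoresis with fluorescently labeled PfHsp90: ligand-induced change in the protein's movement along a temperature gradient. Each compound tested at a fixed 50 μM. Compounds were held as 10 mM stocks in 100% DMSO at -20 °C.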

[4] = (§1) Binding affinity to recombinant Plasmodium falciparum Hsp90 ISG-LGA mutant expressed in Escherichia coli BL21(DE3) pLysS by microscale thermophoresis assay
[5] = molecular target: Heat shock protein 90 (Plasmodium falciparum, UniProt Q8IC05); assay: Binding affinity to recombinant Plasmodium falciparum Hsp90 expressed in Escherichia coli BL21(DE3) pLysS by microscale thermophoresis assay
[6] = system: Plasmodium falciparum; assay: Antimalarial activity against Plasmodium falciparum K1 infected in human erythrocytes after 72 hrs by DAPI staining-based confocal imaging system; format: functional, organism-based; details: K1, 72 h
[7] = system: Plasmodium falciparum; assay: Antimalarial activity against Plasmodium falciparum 3D7 infected in human erythrocytes after 72 hrs by DAPI staining-based confocal imaging system; format: functional, organism-based; details: 3D7, 72 h
[8] = molecular target: Heat shock protein HSP 90-beta (Homo sapiens) (UniProt P08238); assay: Binding affinity to recombinant human Hsp90 beta expressed in Escherichia coli BL21(DE3) pLysS by microscale thermophoresis assay
[9] = system: Plasmodium falciparum; assay: as §1

Sequence of Heat shock protein 90 (Q8IC05 1-745): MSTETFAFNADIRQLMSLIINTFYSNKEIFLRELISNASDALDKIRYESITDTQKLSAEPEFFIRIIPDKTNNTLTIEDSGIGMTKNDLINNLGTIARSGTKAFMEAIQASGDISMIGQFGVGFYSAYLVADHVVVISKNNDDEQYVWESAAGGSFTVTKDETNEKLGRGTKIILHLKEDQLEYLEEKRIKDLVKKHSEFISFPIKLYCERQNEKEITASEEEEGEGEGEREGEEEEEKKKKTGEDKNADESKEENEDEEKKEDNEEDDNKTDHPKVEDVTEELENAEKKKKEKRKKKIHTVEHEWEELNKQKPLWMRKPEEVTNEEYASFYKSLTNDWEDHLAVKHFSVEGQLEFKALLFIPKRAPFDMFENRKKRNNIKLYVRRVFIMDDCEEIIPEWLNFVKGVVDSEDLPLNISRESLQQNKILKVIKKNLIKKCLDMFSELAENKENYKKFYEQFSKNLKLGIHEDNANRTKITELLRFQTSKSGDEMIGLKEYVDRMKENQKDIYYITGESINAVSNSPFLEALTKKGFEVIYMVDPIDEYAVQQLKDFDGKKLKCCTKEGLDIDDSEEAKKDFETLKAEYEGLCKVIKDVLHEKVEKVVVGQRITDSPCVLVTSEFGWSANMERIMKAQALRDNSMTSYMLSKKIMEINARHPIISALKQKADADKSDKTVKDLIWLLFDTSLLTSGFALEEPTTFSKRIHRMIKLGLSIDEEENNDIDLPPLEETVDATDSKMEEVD
Sequence of Heat shock protein HSP 90-beta (Homo sapiens) (P08238 whole entry): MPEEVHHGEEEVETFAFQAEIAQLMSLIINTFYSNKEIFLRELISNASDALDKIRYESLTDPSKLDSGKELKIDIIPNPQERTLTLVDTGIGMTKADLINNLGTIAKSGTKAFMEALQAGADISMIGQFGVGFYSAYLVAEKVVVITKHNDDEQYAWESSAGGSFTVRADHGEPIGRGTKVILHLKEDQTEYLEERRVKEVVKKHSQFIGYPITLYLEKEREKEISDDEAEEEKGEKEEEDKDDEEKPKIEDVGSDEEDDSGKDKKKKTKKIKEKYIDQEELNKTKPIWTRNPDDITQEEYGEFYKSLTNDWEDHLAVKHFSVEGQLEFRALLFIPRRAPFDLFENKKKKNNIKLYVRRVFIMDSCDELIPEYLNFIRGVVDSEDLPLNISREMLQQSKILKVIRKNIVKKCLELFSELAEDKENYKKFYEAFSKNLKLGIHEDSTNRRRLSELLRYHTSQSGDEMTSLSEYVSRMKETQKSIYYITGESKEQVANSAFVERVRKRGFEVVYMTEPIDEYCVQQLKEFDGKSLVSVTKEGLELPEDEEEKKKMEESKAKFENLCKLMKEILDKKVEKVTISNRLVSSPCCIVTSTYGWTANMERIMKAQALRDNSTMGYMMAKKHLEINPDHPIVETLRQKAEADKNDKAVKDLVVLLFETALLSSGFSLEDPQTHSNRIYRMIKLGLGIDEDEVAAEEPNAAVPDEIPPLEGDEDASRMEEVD

Row | Compound | IC50 [1] [µM] | IC50 [2] [µM] | Activity [3] [U] | Kd [4] [µM] | Kd [5] [µM] | IC50 [6] [µM] | IC50 [7] [µM] | Activity [8] | Activity [9]
1 | O=C(c1ccccc1)N1CCN(CC(O)Cn2c3ccc(Br)cc3c3cc(Br)ccc32)CC1 (centres undefined) | 10.2 | 2.34 | 6.95 |  |  |  |  |  | 
2 | CCC(C)NCC(O)Cn1c2ccc(Cl)cc2c2cc(Cl)ccc21 (centres undefined) | 0.975 | 1.56 | 3.85 |  |  |  |  |  | 
3 | OC(CN1CCOCC1)Cn1c2ccc(Cl)cc2c2cc(Cl)ccc21 (centres undefined) | 9.72 | 1.23 | 8.19 |  |  |  |  |  | 
4 | CC1CCCC(C)N1CC(O)Cn1c2ccccc2c2ccccc21 (centres undefined) | 37.7 | 4.97 | 0.6 |  |  |  |  |  | 
5 | COC1=C2C[C@@H](C)C[C@H](OC)[C@H](O)[C@@H](C)/C=C(\C)[C@H](OC(N)=O)[C@@H](OC)/C=C\C=C(/C)C(=O)NC(=CC1=O)C2=O [GELDANAMYCIN] |  |  |  | 0.51 |  |  |  |  | 
6 | OC(CN1CCCCCC1)Cn1c2ccccc2c2ccccc21 (centres undefined) | 6.85 | 7.79 | 1.11 |  |  |  |  |  | 
7 | CN(C)CC(O)Cn1c2ccc(Br)cc2c2cc(Br)ccc21 (centres undefined) | 3.66 | 1.67 | 0.41 |  |  |  |  |  | 
8 | OC(CN1CCOCC1)Cn1c2ccc(Br)cc2c2cc(Br)ccc21 (centres undefined) | 11.6 | 2.08 | 6.87 |  |  |  |  |  | 
9 | O=C(c1ccccc1)N1CCN(CC(O)Cn2c3ccc(Cl)cc3c3cc(Cl)ccc32)CC1 (centres undefined) | 9.72 | 1.13 | 6.71 |  | 25.6 |  |  |  | 
10 | CC(C)NCC(O)Cn1c2ccc(Cl)cc2c2cc(Cl)ccc21 (centres undefined) | 2.61 | 0.07 to 0.082 | 8.38 |  |  | 0.48 to 1.8 | 0.48 to 1.8 |  | 
11 | OC(CN1CCN(Cc2ccccc2)CC1)Cn1c2ccccc2c2ccccc21 (centres undefined) | 10.8 | 0.994 | 6.68 |  |  |  |  |  | 
12 | OC(CNC1CCCCC1)Cn1c2ccccc2c2ccccc21 (centres undefined) | 3.67 | 0.162 | 1.49 |  |  |  |  |  | 
13 | CC(C)(CO)NCC(O)Cn1c2ccccc2c2ccccc21 (centres undefined) | 6.22 | 10.1 | 0.49 |  |  |  |  |  | 
14 | CC(C)(C)NCC(O)Cn1c2ccccc2c2ccccc21 (centres undefined) | 7.21 | 2.08 | 0.725 |  |  |  |  |  | 
15 | OC(CN1CCN(Cc2ccccc2)CC1)Cn1c2ccc(Cl)cc2c2cc(Cl)ccc21 (centres undefined) | 3.6 | 0.082 | 6.41 |  | 28.1 |  |  | inactive | inactive
16 | CC(C)NCC(O)Cn1c2ccccc2c2ccccc21 (centres undefined) | 26.5 | 1.44 | 2.71 |  |  |  |  |  | 
17 | OC(CN1CCN(Cc2ccccc2)CC1)Cn1c2ccc(Br)cc2c2cc(Br)ccc21 (centres undefined) | 3.67 | 0.095 | 6.64 |  |  |  |  |  | 
18 | OC(CNC1CCCCC1)Cn1c2ccc(Cl)cc2c2cc(Cl)ccc21 (centres undefined) | 3.34 | 0.086 | 5.88 |  |  |  |  |  | 
19 | O=C(c1ccccc1)N1CCN(CC(O)Cn2c3ccccc3c3ccccc32)CC1 (centres undefined) | 25.2 | 14.9 | 3.33 |  |  |  |  |  | 
20 | CCC(CC)NCC(O)Cn1c2ccccc2c2ccccc21 (centres undefined) | 7.38 | 12.7 | 0.24 |  |  |  |  |  | 

Source: ChEMBL document CHEMBL4431313, “Inhibition of Plasmodium falciparum Hsp90 Contributes to the Antimalarial Activities of Aminoalcohol-carbazoles” (J Med Chem, 2016)
